Results as given in paper PMC7321800 (Journal of immunology (Baltimore, Md. : 1950), 2020).
Values after ≈ are worked out from the molar mass of the structure shown. Values joined by “and” are separate entries in the source; they are usually repeats but may differ in a detail not shown here. Equal values may be shown once. “Also recorded” adds a separate entry of the source. Read-outs that look alike come from different tables or passages of the source.

How the values were obtained:
N. gonorrhoeae [1] = details: cited from earlier work
N. gonorrhoeae H041 [2] = assay: Mouse vaginal colonization model, wild-type BALB/c mice; assay type: in vivo; details: strain H041; for Efficacy in clearing gonococcal colonization: 10 µg intravaginally daily, wild-type BALB/c mice; for First day with significantly lower CFU counts than saline control: 10 µg/d intravaginally, two-way ANOVA, Dunnett
[3] = test system: FH purified from human plasma; details: compared with Neu5Ac; cited from earlier work
[4] = test system: FH purified from human plasma; assay: Factor H binding to bacteria by flow cytometry; details: for FH binding (fluorescence) relative to that seen with Neu5Ac substituted LOS / Decrease in FH binding fluorescence relative to Neu5Ac: NulO capped LNnT LOS
N. gonorrhoeae F62 ΔlgtD [5] = details: bacteria fed with the CMP salts; cited from earlier work
[6] = target: T1, N. gonorrhoeae LOS sialyltransferase (Lst) (Neisseria gonorrhoeae, UniProt P72074); details: tested as CMP salts; cited from earlier work
T1 sequence (P72074 whole entry): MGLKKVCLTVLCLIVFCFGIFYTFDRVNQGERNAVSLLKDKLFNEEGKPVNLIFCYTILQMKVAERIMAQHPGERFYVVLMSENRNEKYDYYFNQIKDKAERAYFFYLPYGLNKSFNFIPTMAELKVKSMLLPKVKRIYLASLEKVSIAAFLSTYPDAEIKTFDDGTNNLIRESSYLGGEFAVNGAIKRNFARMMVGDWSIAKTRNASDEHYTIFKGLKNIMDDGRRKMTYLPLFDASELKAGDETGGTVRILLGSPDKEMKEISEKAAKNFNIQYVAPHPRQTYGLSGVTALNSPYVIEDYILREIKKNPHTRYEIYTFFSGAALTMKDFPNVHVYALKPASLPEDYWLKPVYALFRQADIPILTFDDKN

N. gonorrhoeae [7] = details: cited from earlier work; for Eradication of oropharyngeal infection: men who have sex with men and commercial sex workers
[8] = target: T1, N. gonorrhoeae LOS sialyltransferase (Lst); assay: Utilization of CMP-NulO as substrate by LOS sialyltransferase; assay type: biochemical; details: transfer of NulO to LNnT LOS
N. gonorrhoeae F62 ΔlgtD [9] = assay: Serum bactericidal assay with pooled normal human serum; assay type: cell-based, Neisseria gonorrhoeae; details: CMP-NulO added 15 min before or 15 min after CMP-Neu5Ac; 3.3% and 10% NHS
N. gonorrhoeae [10] = assay: Mouse vaginal colonization model, Cmah−/− mice; assay type: in vivo
N. gonorrhoeae H041 [11] = details: intravaginal administration; cited from earlier work
[12] = test system: N. gonorrhoeae strain H041; assay: Mouse vaginal colonization model, human FH/C4BP transgenic mice; assay type: in vivo
Outline: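 Premarin-treated human FH/C4BP transgenic BALB/c mice, 6-8 weeks old and in diestrus, were infected intravaginally with strain H041 (n=6/group). Test compound was given intravaginally once daily, starting 2 h before infection; the 10 µg dose was given as 1 mg/ml in sterile H2O. Saline was the vehicle control. Bacterial burden was followed over time, and areas under the curve were compared by nonparametric rank sum test.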

[13] = Stability of CMP-NulOs in solution; assay type: physicochemical
N. gonorrhoeae F62 ΔlgtD [14] = assay: Silver-stained SDS-PAGE of LOS; assay type: cell-based, Neisseria gonorrhoeae; details: media containing CMP-NulO 100 µg/ml
Outline: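 F62 ΔlgtD was grown in liquid media with or without test compound. Protease K-treated (100 µg/ml) lysates were run on 16.5% Tris-Tricine gels with Tris-Tricine cathode buffer, and LOS was silver-stained. Slower LOS mobility than bacteria grown without test compound was taken to indicate NulO addition.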

[15] = F62 ΔlgtD grown with the CMP-NulO

In the case of `CO/N=C(\C(=O)N[C@@H]1C(=O)N2C(C(=O)O)=C(CSc3nc(=O)c(=O)[nH]n3C)CS[C@H]12)c1csc(N)n1` [ceftriaxone], the MIC (N. gonorrhoeae [1]; strain CTX-r Spain) is given as > 2 µg/mL, the MIC (N. gonorrhoeae [1]; strain H041 (WHO X)) is given as 2 to 4 µg/mL and the MIC (N. gonorrhoeae [1]; strain SD-1) is given as 0.094 µg/mL (≈ 0.169 µM). The MIC (N. gonorrhoeae [1]; strain UMNJ60_06UM (NJ-60)) was 0.38 µg/mL (≈ 0.685 µM).

For `C=CC1=C(C(=O)O)N2C(=O)[C@@H](NC(=O)/C(=N\OCC(=O)O)c3csc(N)n3)[C@H]2SC1` [cefixime], the MIC (N. gonorrhoeae [1]; strain SD-1) is given as 0.125 µg/mL (≈ 0.276 µM).

In the case of `CC(=O)N[C@H]1[C@H]([C@H](O)[C@H](O)CN=[N+]=[N-])OC(OP(=O)(O)OC[C@H]2O[C@@H](n3ccc(N)nc3=O)[C@H](O)[C@@H]2O)(C(=O)O)C[C@@H]1O` (stereo partly drawn) [CMP-Neu5Ac9N3], the “Efficacy in clearing gonococcal colonization” value (N. gonorrhoeae H041 [2]) is reported as “equally efficacious; also recorded: as efficacious as CMP-Leg5,7Ac2” and the “First day with significantly lower CFU counts than saline control” value (N. gonorrhoeae H041 [2]) is reported as 2 days.

For `CC(=O)N[C@@H]([C@@H]1O[C@](O)(C(=O)O)C[C@H](O)[C@H]1NC(C)=O)[C@@H](C)O` [Leg5,7Ac2], the “FH binding to gonococci with NulO capped LNnT LOS” value (from here on “FH binding to gonococci”) [3] is given as “lack of detectable FH binding”, the “FH binding compared with unsialylated bacteria” value ([4]; F62 ΔlgtD grown with the CMP-NulO, NulO substituted LOS) is given as “did not bind FH above levels seen with unsialylated bacteria” and the “Effect of NulO incorporation into LOS on bacterial resistance to complement” value (N. gonorrhoeae F62 ΔlgtD [5]) is given as “did not enhance bacterial resistance to complement”. The “Utilization by Lst” value [6] was “utilized by Lst”.

With `CC(=O)N[C@H]1[C@H]([C@H](O)[C@H](O)COC(C)=O)OC(O)(C(=O)O)C[C@@H]1O` (stereo partly drawn) [Neu5,9Ac2] the “FH binding (fluorescence) relative to that seen with Neu5Ac substituted LOS” value [4, 15] was ~ 30% and the “Decrease in FH binding fluorescence relative to Neu5Ac” value [4] was ~ 70%.

In the case of `CC[C@H]1OC(=O)[C@@](C)(F)C(=O)[C@H](C)[C@@H](O[C@@H]2O[C@H](C)C[C@H](N(C)C)[C@H]2O)[C@](C)(OC)C[C@@H](C)C(=O)[C@H](C)[C@H]2N(CCCCn3cc(-c4cccc(N)c4)nn3)C(=O)O[C@]12C` [Solithromycin, solithromycin], the “Non-inferiority versus ceftriaxone plus azithromycin” value (N. gonorrhoeae [7]; phase III trial) is listed as “failed to meet non-inferiority criteria”.

For `O=C(O)C(=O)C[C@H](O)[C@@H](O)[C@@H](O)[C@H](O)[C@H](O)CO` [Kdn, 3-deoxy-D-glycero-D-galacto-nonulosonic acid], the “FH binding (fluorescence) relative to that seen with Neu5Ac substituted LOS” value [4, 15] was ~ 60% and ~ 62% and the “Decrease in FH binding fluorescence relative to Neu5Ac” value [4] was ~ 40%.

With `[N-]=[N+]=N[C@@H]([C@H](O)[C@H](O)[C@@H](O)CC(=O)C(=O)O)[C@H](O)CO` [Kdn7N3, 3,7-dideoxy-7-azido-D-glycero-D-galacto-nonulosonic acid] the “FH binding (fluorescence) relative to that seen with Neu5Ac substituted LOS” value [4, 15] was ~ 60% and ~ 62%.

In the case of `O=C(CO)N[C@H]1[C@H]([C@H](O)[C@H](O)CO)OC(O)(C(=O)O)C[C@@H]1O` (stereo partly drawn) [Neu5Gc, reference compound], the “FH binding to gonococci” value [3] is given as “no impact” and the “Utilization by Lst” value [6] is given as “utilized by Lst”.

In the case of `C[C@@H]1CN2c3c(cc4c(N5C(=O)OC[C@@H]5C)noc4c3F)CC3(C(=O)NC(=O)NC3=O)[C@H]2[C@H](C)O1` [Zoliflodacin, zoliflodacin], the “Treatment of uncomplicated urogenital infections” value (N. gonorrhoeae [7]) is listed as “appear promising” and the “Eradication of oropharyngeal infection” value (N. gonorrhoeae [7]) is listed as “failures to eradicate oropharyngeal infection”.

In the case of `CC(=O)N[C@H]1[C@H]([C@H](O)[C@H](O)CN=[N+]=[N-])OC(O)(C(=O)O)C[C@@H]1O` (stereo partly drawn) [Neu5Ac9N3], the “FH binding to gonococci” value [3] is given as “lack of detectable FH binding”, the “Effect of NulO incorporation into LOS on bacterial resistance to complement” value (N. gonorrhoeae F62 ΔlgtD [5]) is given as “did not enhance bacterial resistance to complement” and the “Utilization by Lst” value [6] is given as “utilized by Lst”.

With `[N-]=[N+]=N[C@@H](C1O[C@](OP(=O)(O)OC[C@H]2O[C@@H](n3ccc(N)nc3=O)C(O)C2O)(C(=O)O)CC(O)[C@H]1O)[C@H](O)CO` (stereo partly drawn) [CMP-Kdn7N3] the “Substrate for Lst” value [8] was “served as substrates for Lst” and the “Prevention of Neu5Ac-mediated serum resistance” value (“Prevention” for short) (N. gonorrhoeae F62 ΔlgtD [9]) was “ineffective in preventing CMP-Neu5Ac-mediated serum resistance”.

For `Nc1ccn([C@@H]2O[C@H](COP(=O)(O)O[C@@]3(C(=O)O)C[C@H](O)[C@@H](O)[C@H]([C@H](O)[C@H](O)CO)O3)[C@@H](O)[C@H]2O)c(=O)n1` [CMP-Kdn, CMP-ketodeoxynonulosonate], the “Substrate for Lst” value [8] was “served as substrates for Lst”, the “Prevention” value (N. gonorrhoeae F62 ΔlgtD [9]) was “effectively prevented Neu5Ac-mediated serum resistance only when added first” and the “Efficacy in clearing gonococcal colonization” value (N. gonorrhoeae H041 [2]) was “equally efficacious; also recorded: as efficacious as CMP-Leg5,7Ac2”. The “First day with significantly lower CFU counts than saline control” value (N. gonorrhoeae H041 [2]) was 2 days.

In the case of `CC(=O)N[C@@H]([C@@H]1O[C@](OP(=O)(O)OC[C@H]2O[C@@H](n3ccc(N)nc3=O)[C@H](O)[C@@H]2O)(C(=O)O)C[C@H](O)[C@H]1NC(C)=O)[C@@H](C)O` [CMP-Leg5,7Ac2], the “AUC (log10 CFU)” value (N. gonorrhoeae [10]; strain 398078, 10 µg daily) is reported as “zero”, the “Detection of bacteria in treated animals on day 1” value (N. gonorrhoeae [10]; strain 398078, swabs taken 24 h after infection, 10 µg daily) is reported as “unable to detect” and the “Efficacy (rate of clearance and bacterial burden compared to saline)” value (N. gonorrhoeae [10]; strains F62 ΔlgtD and H041, 10 µg daily intravaginally) is reported as “effective against both strains”. For the same compound, the “Duration and burden of vaginal colonization of multidrug-resistant N. gonorrhoeae in mice” value (N. gonorrhoeae H041 [11]) was “decreased the duration and reduced the burden of vaginal colonization”, the “Prevention” value (N. gonorrhoeae F62 ΔlgtD [9]) was “blocked CMP-Neu5Ac-mediated serum resistance when added after CMP-Neu5Ac” and the Efficacy ([12]; 1 µg/day intravaginally) was “ineffective”. For the same compound, the Efficacy ([12]; 5 µg/day intravaginally) was “progressively increasing efficacy; also recorded: cleared infection significantly faster”, the Efficacy ([12]; 10 µg/day intravaginally) was “progressively increasing efficacy; also recorded: cleared infection significantly faster” and the “Percentage of intact CMP-NulO relative to t0” value ([13]; 6 weeks at 4 °C, pH 7) was “Greater than 90%”. The “Percentage of intact CMP-NulO relative to t0” value ([13]; 1 h, pH 4 (data not shown)) was “greater than 50%”, the “Percentage of intact CMP-NulO relative to t0” value ([13]; 4 h, pH 4, 37 °C) was 4% and the “Percentage of intact CMP-NulO relative to t0” value ([13]; 24 h at 37 °C, pH 5) was “about 54%”. For the same compound, the “Percentage of intact CMP-NulO relative to t0” value ([13]; 3 days at 20 °C, pH 7) was “Greater than 90%”, the “Relative stability over all test conditions” value ([13]; descending order: CMP-Leg5,7Ac2, CMP-Neu5Ac9N3, CMP-Neu5Ac, CMP-Kdn, pH 4-7, 4-37 °C) was “most stable” and the “Efficacy in clearing gonococcal colonization” value (N. gonorrhoeae H041 [2]) was “equally efficacious”. For the same compound, the “First day with significantly lower CFU counts than saline control” value (N. gonorrhoeae H041 [2]) was 1 days.

For `CC(=O)NC1C(OC(C)=O)CC(OP(=O)(O)OCC2OC(n3ccc(N)nc3=O)C(O)C2O)(C(=O)O)OC1C(O)C(O)CO` (stereo not drawn) [CMP-Neu4,5Ac2], the “Migration of LOS on silver-stained 16.5% Tricine gel” value (N. gonorrhoeae F62 ΔlgtD [14]) was “no change in migration of LOS”.

In the case of `CO[C@H](CO)[C@@H](O)[C@@H]1OC(O)(C(=O)O)C[C@H](O)[C@H]1NC(=O)CO` (stereo partly drawn) [Neu5Gc8Me, reference compound], the “FH binding to gonococci” value [3] is listed as “lack of detectable FH binding” and the “Utilization by Lst” value [6] is listed as “utilized by Lst”.

For `CC(=O)N[C@H]1[C@H]([C@H](O)[C@H](O)COC(C)=O)O[C@@](OP(=O)(O)OC[C@H]2O[C@@H](n3ccc(N)nc3=O)[C@H](O)[C@@H]2O)(C(=O)O)C[C@@H]1O` [CMP-Neu5,9Ac2], the “Prevention” value (N. gonorrhoeae F62 ΔlgtD [9]) was “rendered F62 ΔlgtD susceptible to 10% NHS, but not 3.3% NHS” and the “Efficacy in clearing gonococcal colonization” value (N. gonorrhoeae H041 [2]) was “ineffective”.

In the case of `CC(=O)N[C@H]([C@@H]1O[C@](OP(=O)(O)OC[C@H]2O[C@@H](n3ccc(N)nc3=O)[C@H](O)[C@@H]2O)(C(=O)O)C[C@H](O)[C@@H]1NC(C)=O)[C@H](C)O` [CMP-Pse5,7Ac2], the “Utilization by Lst” value [6] is listed as “not utilized by Lst”.

For `O=c1ccc2ncc(=O)n3c2n1C[C@H]3CN1CCC(NCc2cc3c(cn2)OCCC3)CC1` [gepotidacin], the “Treatment of uncomplicated urogenital infections” value (N. gonorrhoeae [7]) is given as “appear promising” and the “Eradication of oropharyngeal infection” value (N. gonorrhoeae [7]) is given as “failures to eradicate oropharyngeal infection”.
